From ChEMBL document CHEMBL4334447, “Discovery of 4-Aminoquinoline-3-carboxamide Derivatives as Potent Reversible Bruton's Tyrosine Kinase Inhibitors for the Treatment of Rheumatoid Arthritis” (J Med Chem, 2019)
Converted amounts (≈) assume the structure as drawn. The source made the active and inactive calls. The calls are words filed in the database; no cut-off is given here.

Tests used:
[1] = Kinetic aqueous solubility of the compound in pH 7.4 phosphate buffered saline incubated for 24 hrs under shaking condition by HPLC analysis; type: physicochemical; settings: read-out: Kinetic_solubility
Procedure, shortened: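 Dry powder shaken 24 h at 25 °C in 0.1 M phosphate buffer, pH 7.4, then filtered through a 0.45 µm membrane. Concentration determined by HPLC against a standard of the compound in DMSO. Mean of three separate assays in triplicate.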

[2] = target: Tyrosine-protein kinase BTK (Homo sapiens, UniProt Q06187); test: Reversible inhibition of FAM-labeled peptide binding to full-length human N-terminal GST-tagged BTK (2 to 659 residues) expressed in baculovirus infected Sf21 insect cells at preincubated for 10 mins followed by FAM-labeled peptide addition and measured by off-chip mobility shift assay
Sequence of Tyrosine-protein kinase BTK (Homo sapiens, UniProt Q06187) (Q06187 whole entry, the tested form may be a part): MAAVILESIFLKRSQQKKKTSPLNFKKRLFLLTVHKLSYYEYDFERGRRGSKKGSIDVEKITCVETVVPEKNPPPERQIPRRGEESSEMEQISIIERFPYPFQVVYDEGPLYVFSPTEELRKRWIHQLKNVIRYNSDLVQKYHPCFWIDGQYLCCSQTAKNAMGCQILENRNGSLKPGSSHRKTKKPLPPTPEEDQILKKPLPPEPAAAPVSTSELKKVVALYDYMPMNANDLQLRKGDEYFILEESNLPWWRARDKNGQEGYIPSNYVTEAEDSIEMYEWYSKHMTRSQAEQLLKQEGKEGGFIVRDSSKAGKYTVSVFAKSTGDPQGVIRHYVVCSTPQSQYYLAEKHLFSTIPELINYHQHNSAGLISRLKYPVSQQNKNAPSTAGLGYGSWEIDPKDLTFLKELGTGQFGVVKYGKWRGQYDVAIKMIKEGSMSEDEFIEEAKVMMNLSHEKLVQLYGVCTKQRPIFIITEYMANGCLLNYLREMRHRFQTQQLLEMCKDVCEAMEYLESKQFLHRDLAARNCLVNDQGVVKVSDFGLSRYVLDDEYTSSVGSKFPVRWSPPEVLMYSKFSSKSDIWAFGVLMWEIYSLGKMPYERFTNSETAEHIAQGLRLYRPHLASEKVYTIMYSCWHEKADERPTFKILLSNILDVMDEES

Homo sapiens [3] = species: Homo sapiens; test: Selectivity ratio of IC50 for human full-length recombinant YES to IC50 for inhibition of FAM-labeled peptide binding to full-length human N-terminal GST-tagged BTK (2 to 659 residues) expressed in baculovirus infected Sf21 insect cells
Procedure, shortened: (§1)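 Ratio of kinase IC50 to BTK IC50. BTK measured by off-chip mobility shift: compound preincubated 10 min with BTK in 50 mM HEPES pH 7.5, 0.01% Brij-35, then FAM-labelled peptide and ATP added, 28 °C. Stopped with EDTA buffer; percent conversion fitted for IC50. Each panel kinase assayed in triplicate.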

[4] = Half life in Sprague-Dawley rat at 2 mg/kg, iv by LC-MS/MS analysis; type: ADME, organism-based; settings: in vivo
Procedure, shortened: (§2)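 Male Sprague-Dawley rats (187-205 g, n=6 per route). IV group: 2 mg/kg by tail vein in 10% DMSO/90% PEG400, fed animals. Oral group: 5 mg/kg as a 0.5% methylcellulose suspension, fasted animals. Jugular cannula blood taken pre-dose and from 0.033 h (iv only) to 24 h. Plasma stored at -20 °C and analysed by LC-MS/MS.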

[5] = Toxicity in complete freund's adjuvant-induced DBA/1 mouse arthritis model assessed as change in body weight at 10 mg/kg, po qd administered starting from 29 day post-CFA challenge and measured on day 29, 33, 36, 40 and 43; type: organism-based; settings: in vivo, 696 h
Procedure, shortened: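 CIA in male DBA/1 mice: intradermal bovine type II collagen in CFA on day 0, collagen II in IFA boost on day 20. Randomized on day 29 and given oral doses once daily (n=6 per group) alongside vehicle and naive groups. Body weights recorded over the study days.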

[6] = target: T1, Tyrosine-protein kinase Tec (Homo sapiens, UniProt P42680); test: Inhibition of recombinant human N-terminal GST-fused TEC catalytic domain (359 to 631 residues) expressed in baculovirus expression system using biotin-labelled STK/TK as substrate measured after 1 hr by HTRF assay
T1 sequence (P42680 whole entry): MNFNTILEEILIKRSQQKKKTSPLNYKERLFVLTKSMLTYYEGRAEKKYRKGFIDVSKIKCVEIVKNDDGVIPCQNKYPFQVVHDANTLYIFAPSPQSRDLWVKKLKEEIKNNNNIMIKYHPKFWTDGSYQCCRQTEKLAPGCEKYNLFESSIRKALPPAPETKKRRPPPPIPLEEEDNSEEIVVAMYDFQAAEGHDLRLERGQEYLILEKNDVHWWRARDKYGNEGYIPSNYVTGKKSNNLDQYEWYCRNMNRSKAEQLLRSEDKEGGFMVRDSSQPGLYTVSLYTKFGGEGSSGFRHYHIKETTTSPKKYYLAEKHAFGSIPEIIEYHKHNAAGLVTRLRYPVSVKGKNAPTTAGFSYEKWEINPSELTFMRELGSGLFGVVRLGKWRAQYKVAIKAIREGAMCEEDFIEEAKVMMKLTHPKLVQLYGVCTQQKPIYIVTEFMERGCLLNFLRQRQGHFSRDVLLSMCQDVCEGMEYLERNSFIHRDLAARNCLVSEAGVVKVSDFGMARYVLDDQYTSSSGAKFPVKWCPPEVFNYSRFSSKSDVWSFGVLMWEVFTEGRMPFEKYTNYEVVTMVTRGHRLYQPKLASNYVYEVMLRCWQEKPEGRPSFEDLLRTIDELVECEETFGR
Procedure, shortened: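 HTRF KinEase format: TEC kinase and substrate mixed with serial compound concentrations at rt, then ATP added to start. Stopped after 1 h with EDTA detection solution containing europium anti-phosphotyrosine antibody and streptavidin-XL665. Read after a further 1 h at rt. Mean of ≥3 assays in triplicate.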

Homo sapiens [7] = species: Homo sapiens; test: Selectivity ratio of IC50 for recombinant human ITK (352 to 617 residues) to IC50 for inhibition of FAM-labeled peptide binding to full-length human N-terminal GST-tagged BTK (2 to 659 residues) expressed in baculovirus infected Sf21 insect cells; procedure, shortened: as §1
Mus musculus = test: Antiarthritic activity in complete freund's adjuvant-induced DBA/1 mouse arthritis model assessed as reduction in paw volume at 10 mg/kg, po qd administered starting from 29 day post-CFA challenge and measured on day 29, 33, 36, 40 and 43 by caliper method; type: functional, organism-based
Procedure, shortened: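 Male DBA/1 mice (18-20 g, 4-6 weeks) immunized intradermally at the tail base with bovine type II collagen in CFA on day 0, then challenged with collagen II in IFA on day 20. Randomized on day 29 and dosed orally once daily (n=6 per group) with vehicle as control. Paw thickness measured by caliper on days 29, 33, 36, 40 and 43. Mean ± SEM; Dunnett's test vs vehicle.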

[8] = Stability in Beagle dog plasma assessed as parent compound remaining at 1 uM measured after 2 hrs by LC-MS/MS analysis; type: ADME, cell-free, Canis lupus familiaris; settings: read-out: Stability
Procedure, shortened: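 Compound at 1 µM initial concentration incubated 2 h at 37 °C in plasma. Quenched with 10 volumes of methanol containing internal standard, then centrifuged. Supernatant diluted with an equal volume of water and analysed by LC-MS/MS. Read-out is % parent remaining. Mean of three separate assays run in triplicate.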

[9] = target: Tyrosine-protein kinase Fyn (Homo sapiens, UniProt P06241); test: Inhibition of human full-length recombinant FYN using KVEKIGEGTYGVVYK as substrate measured after 40 mins in presence of [gamma-33P]-ATP by scintillation counting analysis
Sequence of Tyrosine-protein kinase Fyn (P06241 whole entry): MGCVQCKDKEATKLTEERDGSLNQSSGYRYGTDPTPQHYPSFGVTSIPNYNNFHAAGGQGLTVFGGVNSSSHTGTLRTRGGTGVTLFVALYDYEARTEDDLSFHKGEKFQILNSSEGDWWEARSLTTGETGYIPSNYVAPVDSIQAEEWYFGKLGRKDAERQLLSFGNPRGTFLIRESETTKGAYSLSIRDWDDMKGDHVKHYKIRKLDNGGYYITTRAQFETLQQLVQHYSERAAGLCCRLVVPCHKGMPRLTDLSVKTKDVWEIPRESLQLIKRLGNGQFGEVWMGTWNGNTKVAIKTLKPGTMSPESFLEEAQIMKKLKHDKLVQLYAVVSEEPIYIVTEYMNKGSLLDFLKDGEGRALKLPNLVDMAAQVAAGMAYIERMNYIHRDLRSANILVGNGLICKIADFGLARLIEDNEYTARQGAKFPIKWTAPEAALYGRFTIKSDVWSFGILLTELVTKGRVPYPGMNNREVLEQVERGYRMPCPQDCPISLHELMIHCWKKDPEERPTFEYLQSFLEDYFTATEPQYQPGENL
Procedure, shortened: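 Started with Mg/ATP; 40 min at room temperature. Stopped with 0.5% phosphoric acid, spotted onto P30 filtermat, washed, scintillation counted. Mean of ≥3 assays in triplicate.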

Homo sapiens [10] = species: Homo sapiens; test: Selectivity ratio of IC50 for recombinant mouse full-length BLK V421E mutant to IC50 for inhibition of FAM-labeled peptide binding to full-length human N-terminal GST-tagged BTK (2 to 659 residues) expressed in baculovirus infected Sf21 insect cells
Procedure, shortened: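 Ratio is BLK IC50 divided by BTK IC50. BLK: radiometric, 50 mM Tris pH 7.5, 0.1 mM EGTA, 0.1 mM Na3VO4, 0.1% mercaptoethanol, 0.1 mg/mL poly(Glu,Tyr) 4:1, 10 mM Mg acetate, [γ-33P]ATP, 40 min room temperature, phosphoric acid stop, filter-bound scintillation counting. BTK: off-chip mobility shift with FAM-peptide. Triplicates, ≥3 assays.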

[11] = target: Tyrosine-protein kinase BTK (Homo sapiens, UniProt Q06187, C481S); test: biochemical
Sequence of Tyrosine-protein kinase BTK (Homo sapiens, UniProt Q06187, C481S) (Q06187 whole entry C481S): as the sequence (Q06187 whole entry, the tested form may be a part) above, with C481S counted along it

[12] = Volume of distribution in Sprague-Dawley rat at 2 mg/kg, iv or 5 mg/kg, po by LC-MS/MS analysis; type: ADME, organism-based; settings: in vivo; procedure, shortened: as §2
[13] = Oral bioavailability in Sprague-Dawley rat at 5 mg/kg by LC-MS/MS analysis; type: ADME, organism-based; settings: in vivo; procedure, shortened: as §2

Compound: COc1cc2cn[nH]c2cc1-c1ccc(F)c2c(N)c(C(N)=O)cnc12
- solubility kinetic at 24 h [1]: 7.3 µg/mL (≈ 20.8 µM)
- IC50 [2]: 5.3 nM
- Ratio IC50 (Homo sapiens [3]): > 1000
- half-life [4]: 1.2 h
- Activity [5]: Non-Toxic
- IC50 [6]: 227 nM
- Ratio IC50 (Homo sapiens [7]): 58
- Activity (Mus musculus): Active
- remaining at 2 h, 1 µM [8]: 88%
- IC50 [9]: 165 nM
- Ratio IC50 (Homo sapiens [10]): 28
- IC50 [11]: 39 nM
- Vd [12]: 2.1 L/kg
- bioavailability [13]: 25%
